This series in a line: Cytotoxicity assay. The format is cell-based. The following applies: human. In outline: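 Replicon cells (Huh5-2, Huh7.5-3a or Huh7.5-4a) were seeded at 10^4 per well and grown 24 h in complete DMEM. They were then exposed for three days to serial dilutions of test compound or DMSO solvent. Lysates were assayed for ATP by chemiluminescence, normalised to Bradford total protein. CC50 was obtained by nonlinear regression against log concentration.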

Usually CC50 stands for the concentration giving 50% cytotoxicity. With `COC(=O)N[C@H](C(=O)N1CCC[C@H]1C(=O)Nc1ccc(C#CC#Cc2ccc(NC(=O)[C@@H]3CCCN3C(=O)[C@@H](NC(=O)OC)C(C)C)cc2)cc1)C(C)C` [1a, Dimethyl((2S,2′S)-((2S,2′S)-(((buta-1,3-diyne-1,4-diylbis(4,1-phenylene))bis(azanediyl))bis(carbonyl))bis(pyrrolidine-2,1-diyl))bis(3-methyl-1-oxobutane-1,2-diyl))dicarbamate], half-maximal cytotoxicity (CC50 at 3 days) was put at 11 µM.

`CCCCOC(=O)N[C@H](C(=O)N1CCC[C@H]1C(=O)Nc1ccc(C#CC#Cc2ccc(NC(=O)[C@@H]3CCCN3C(=O)[C@@H](NC(=O)OCCCC)C(C)C)cc2)cc1)C(C)C` [1c, Dibutyl((2S,2′S)-((2S,2′S)-(((buta-1,3-diyne-1,4-diylbis(4,1-phenylene))bis(azanediyl))bis(carbonyl))bis(pyrrolidine-2,1-diyl))bis(3-methyl-1-oxobutane-1,2-diyl))dicarbamate] displayed a CC50 at 3 days of more than 20 µM.

In turn, `CC(C)COC(=O)N[C@H](C(=O)N1CCC[C@H]1C(=O)Nc1ccc(C#CC#Cc2ccc(NC(=O)[C@@H]3CCCN3C(=O)[C@@H](NC(=O)OCC(C)C)C(C)C)cc2)cc1)C(C)C` [1d, Diisobutyl((2S,2′S)-((2S,2′S)-(((buta-1,3-diyne-1,4-diylbis(4,1-phenylene))bis(azanediyl))bis(carbonyl))bis(pyrrolidine-2,1-diyl))bis(3-methyl-1-oxobutane-1,2-diyl))dicarbamate] displayed a CC50 at 3 days of more than 10 µM.

`CCOC(=O)N[C@@H](CC(C)C)C(=O)N1CCC[C@H]1C(=O)Nc1ccc(C#CC#Cc2ccc(NC(=O)[C@@H]3CCCN3C(=O)[C@H](CC(C)C)NC(=O)OCC)cc2)cc1` [1f, Diethyl((2S,2′S)-((2S,2′S)-(((buta-1,3-diyne-1,4-diylbis(4,1-phenylene))bis(azanediyl))bis(carbonyl))bis(pyrrolidine-2,1-diyl))bis(4-methyl-1-oxopentane-1,2-diyl))dicarbamate] had a CC50 at 3 days of more than 10 µM.

In turn, `CCCCOC(=O)N[C@@H](CC(C)C)C(=O)N1CCC[C@H]1C(=O)Nc1ccc(C#CC#Cc2ccc(NC(=O)[C@@H]3CCCN3C(=O)[C@H](CC(C)C)NC(=O)OCCCC)cc2)cc1` [1g, Dibutyl((2S,2′S)-((2S,2′S)-(((buta-1,3-diyne-1,4-diylbis(4,1-phenylene))bis(azanediyl))bis(carbonyl))bis(pyrrolidine-2,1-diyl))bis(4-methyl-1-oxopentane-1,2-diyl))dicarbamate] had a CC50 at 3 days of more than 10 µM.

Turning to `CCOC(=O)N[C@H](C(=O)N1CCC[C@H]1C(=O)Nc1ccc(C#CC#Cc2ccc(NC(=O)[C@@H]3CCCN3C(=O)[C@@H](NC(=O)OCC)C(C)CC)cc2)cc1)C(C)CC` (stereo partly drawn) [1h, Diethyl((2S,2′S)-((2S,2′S)-(((buta-1,3-diyne-1,4-diylbis(4,1-phenylene))bis(azanediyl))bis(carbonyl))bis(pyrrolidine-2,1-diyl))bis(3-methyl-1-oxopentane-1,2-diyl))dicarbamate], the CC50 at 3 days is more than 10 µM.

For the compound `CCCCOC(=O)N[C@H](C(=O)N1CCC[C@H]1C(=O)Nc1ccc(C#CC#Cc2ccc(NC(=O)[C@@H]3CCCN3C(=O)[C@@H](NC(=O)OCCCC)C(C)CC)cc2)cc1)C(C)CC` (stereo partly drawn) [1i, Dibutyl((2S,2′S)-((2S,2′S)-(((buta-1,3-diyne-1,4-diylbis(4,1-phenylene))bis(azanediyl))bis(carbonyl))bis(pyrrolidine-2,1-diyl))bis(3-methyl-1-oxopentane-1,2-diyl))dicarbamate], the CC50 at 3 days is more than 10 µM.

For the compound `CCOC(=O)N[C@H](C(=O)N1CCC[C@@H]1C(=O)Nc1ccc(C#CC#Cc2ccc(NC(=O)[C@H]3CCCN3C(=O)[C@@H](NC(=O)OCC)C(C)C)cc2)cc1)C(C)C` [1j, Diethyl((2S,2′S)-((2R,2′R)-(((buta-1,3-diyne-1,4-diylbis(4,1-phenylene))bis(azanediyl))bis(carbonyl))bis(pyrrolidine-2,1-diyl))bis(3-methyl-1-oxobutane-1,2-diyl))dicarbamate], the CC50 at 3 days was more than 10 µM.

For the origin of these results see article PMC6682128 (ACS Omega, 2019).
